The target in data set [1] is T1, Oxysterols receptor LXR-beta (Homo sapiens, UniProt P55055).
T1 sequence (P55055 whole entry): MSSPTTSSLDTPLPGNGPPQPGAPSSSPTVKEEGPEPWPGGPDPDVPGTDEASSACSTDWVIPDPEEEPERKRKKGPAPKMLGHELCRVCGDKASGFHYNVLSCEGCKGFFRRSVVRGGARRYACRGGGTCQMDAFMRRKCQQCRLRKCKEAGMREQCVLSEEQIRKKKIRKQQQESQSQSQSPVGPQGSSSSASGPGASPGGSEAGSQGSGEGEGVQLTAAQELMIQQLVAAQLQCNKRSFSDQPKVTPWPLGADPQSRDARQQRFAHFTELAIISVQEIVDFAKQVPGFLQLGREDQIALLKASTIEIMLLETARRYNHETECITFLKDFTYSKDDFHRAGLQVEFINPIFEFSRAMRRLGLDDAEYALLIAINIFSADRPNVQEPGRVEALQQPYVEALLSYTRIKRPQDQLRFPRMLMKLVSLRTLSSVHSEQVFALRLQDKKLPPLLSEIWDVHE
The data set is described as follows: Transactivational antagonist activity at human LXRbeta transfected in HEK293 cells expressing CMX-Gal4N assessed as inhibition of T1317-induced luciferase activity after 16 hrs by reporter gene assay. The data set is classed as functional, cell-based.

Data set [2] is described as follows: Transrepressional activity at LXR in C57BL/6J mouse peritoneal macrophages assessed as inhibition of LPS-induced IL-6 mRNA expression at 10 uM incubated for 6 hr prior to LPS-challenge measured after 18 hrs by RT-PCR analysis. A digest of the protocol:
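Thioglycollate-elicited peritoneal macrophages (wild-type C57BL/6J or LXRα-null, 8–10 weeks) were plated at 4 × 10⁶/well and pretreated with compound 6 h before LPS 100 ng/mL. Cells were harvested after 18 h. il-6 and il-1β mRNA were measured by real-time quantitative PCR, normalized to GAPDH.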

The target of data set [3] is T2, Oxysterols receptor LXR-alpha (Homo sapiens) (UniProt Q13133).
T2 sequence (whole entry): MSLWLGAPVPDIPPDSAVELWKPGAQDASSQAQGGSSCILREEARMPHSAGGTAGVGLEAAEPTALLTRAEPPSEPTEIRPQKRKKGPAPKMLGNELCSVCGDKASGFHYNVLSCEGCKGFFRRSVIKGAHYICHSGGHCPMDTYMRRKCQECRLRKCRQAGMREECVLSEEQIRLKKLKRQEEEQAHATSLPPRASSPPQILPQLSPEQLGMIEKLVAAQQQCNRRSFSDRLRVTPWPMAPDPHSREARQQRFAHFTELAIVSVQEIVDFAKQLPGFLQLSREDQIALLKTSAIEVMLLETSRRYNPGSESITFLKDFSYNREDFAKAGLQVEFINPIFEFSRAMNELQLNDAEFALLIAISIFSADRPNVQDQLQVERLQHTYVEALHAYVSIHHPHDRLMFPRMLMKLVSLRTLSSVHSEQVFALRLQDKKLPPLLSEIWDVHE
As to the kind of experiment: Transactivational antagonist activity at human LXRalpha transfected in HEK293 cells coexpressing CMX-Gal4N-NCoR assessed as NCoR recruitment after 16 hrs by reporter gene assay. The format is functional, cell-based. The method, boiled down:
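Mammalian two-hybrid in HEK293 cells by calcium phosphate cotransfection: CMX-VP16N-hLXRα, Gal4N-fused SRC1, DRIP205, NCoR or SMRT (15 ng), tk-MH100×4-luc (50 ng) and CMX-β-gal (10 ng). Compound or DMSO added 8 h after transfection for 16 h. Luciferase was normalized to β-galactosidase, in triplicate.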

The target in data set [4] is T1, Oxysterols receptor LXR-beta. The data set is described as follows: Transactivational agonist activity at human LXRbeta transfected in HEK293 cells expressing CMX-Gal4N assessed as luciferase activity at 30 uM after 16 hrs by reporter gene assay. The data set is classed as cell-based. The settings on record: hek293, 16 h.
Data set [5] deals with T3, Peroxisome proliferator-activated receptor gamma (Homo sapiens) (UniProt P37231).
T3 sequence (whole entry): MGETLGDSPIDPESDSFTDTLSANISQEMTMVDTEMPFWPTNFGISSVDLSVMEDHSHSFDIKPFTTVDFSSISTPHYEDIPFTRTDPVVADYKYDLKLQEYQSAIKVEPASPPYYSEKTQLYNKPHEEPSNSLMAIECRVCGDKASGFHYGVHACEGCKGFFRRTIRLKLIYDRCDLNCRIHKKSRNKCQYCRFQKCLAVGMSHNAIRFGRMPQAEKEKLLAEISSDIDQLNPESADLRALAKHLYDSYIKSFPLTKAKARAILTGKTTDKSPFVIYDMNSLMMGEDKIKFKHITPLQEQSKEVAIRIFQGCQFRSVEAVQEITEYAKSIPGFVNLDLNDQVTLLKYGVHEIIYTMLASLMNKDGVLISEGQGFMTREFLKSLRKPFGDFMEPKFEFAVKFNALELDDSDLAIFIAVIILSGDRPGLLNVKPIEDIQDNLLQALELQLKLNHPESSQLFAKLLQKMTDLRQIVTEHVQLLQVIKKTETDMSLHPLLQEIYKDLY
As to the kind of experiment: Antagonist activity at human Gal4-fused PPARgamma assessed as inhibition of ciglitazone-induced luciferase activity at 0.1 to 10 uM by reporter gene assay. The data set is classed as functional.

Data set [6] deals with T3, Peroxisome proliferator-activated receptor gamma (Homo sapiens). The data set is described as follows: Agonist activity at human Gal4-fused PPARgamma assessed as luciferase activity at 10 uM by reporter gene assay relative to control. The format is functional.
Data set [7] concerns the target T4, Bile acid receptor (Homo sapiens) (UniProt Q96RI1).
T4 sequence (whole entry): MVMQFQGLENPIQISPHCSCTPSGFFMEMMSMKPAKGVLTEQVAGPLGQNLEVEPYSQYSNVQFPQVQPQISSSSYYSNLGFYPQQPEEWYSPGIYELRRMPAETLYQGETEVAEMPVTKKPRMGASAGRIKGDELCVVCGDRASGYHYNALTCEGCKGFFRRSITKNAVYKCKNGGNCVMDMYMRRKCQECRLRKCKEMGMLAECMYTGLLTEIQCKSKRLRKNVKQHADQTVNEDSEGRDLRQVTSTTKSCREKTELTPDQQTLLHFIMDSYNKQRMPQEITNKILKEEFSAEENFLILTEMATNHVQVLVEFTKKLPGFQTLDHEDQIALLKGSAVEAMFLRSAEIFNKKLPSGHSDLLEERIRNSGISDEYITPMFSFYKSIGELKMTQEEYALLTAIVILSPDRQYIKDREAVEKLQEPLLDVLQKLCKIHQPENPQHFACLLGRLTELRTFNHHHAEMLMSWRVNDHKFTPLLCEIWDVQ
The data set is described as follows: Agonist activity at human Gal4-fused FXR assessed as luciferase activity at 0.03 to 10 uM by reporter gene assay. The format is functional.

Calls of active or inactive are those of the source. No cut-off for these calls is given here.

For `C=C1c2ccccc2C(=O)N(C)c2ccc(CC)cc21`, in data set [1], the IC50 is greater than 30 µM. In data set [2], the inhibition result is “Active”. The Activity entry in data set [3] is “Dose-dependent effect”; in data set [4] it was “Not Active”; in data set [6], 20%. Moreover, in data set [5], the inhibition result was “inactive”. In addition, the outcome in data set [7] was inactive.
